Reference: ChEMBL document CHEMBL1153534, “Design and synthesis of androgen receptor antagonists with bulky side chains for overcoming antiandrogen resistance” (J Med Chem, 2009)
Active and inactive are the calls of the source.

How the values were obtained:
PC-3 = test: Antiandrogenic activity in human PC3 cells expressing androgen receptor W741C mutant assessed as inhibition of DHT-induced ARE-dependent transactivation at 1 uM after 24 hrs by luciferase reporter gene assay; format: cell-based
Method in brief: (§1)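 PC-3 cells, which lack endogenous AR, transiently transfected with plasmids expressing human AR (WT, T877A, W741C or H874Y) plus an ARE-driven MMTV-luc reporter. Cells were treated with or without 0.1 nM DHT. Firefly luciferase was standardized to a Renilla control and normalized to the 0.1 nM DHT signal. Mean ± sd.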

[1] = target: T1, Androgen receptor (Rattus norvegicus) (UniProt P15207); test: Binding affinity to rat androgen receptor ligand binding domain by competitive fluorescence polarization assay
T1 sequence (whole entry): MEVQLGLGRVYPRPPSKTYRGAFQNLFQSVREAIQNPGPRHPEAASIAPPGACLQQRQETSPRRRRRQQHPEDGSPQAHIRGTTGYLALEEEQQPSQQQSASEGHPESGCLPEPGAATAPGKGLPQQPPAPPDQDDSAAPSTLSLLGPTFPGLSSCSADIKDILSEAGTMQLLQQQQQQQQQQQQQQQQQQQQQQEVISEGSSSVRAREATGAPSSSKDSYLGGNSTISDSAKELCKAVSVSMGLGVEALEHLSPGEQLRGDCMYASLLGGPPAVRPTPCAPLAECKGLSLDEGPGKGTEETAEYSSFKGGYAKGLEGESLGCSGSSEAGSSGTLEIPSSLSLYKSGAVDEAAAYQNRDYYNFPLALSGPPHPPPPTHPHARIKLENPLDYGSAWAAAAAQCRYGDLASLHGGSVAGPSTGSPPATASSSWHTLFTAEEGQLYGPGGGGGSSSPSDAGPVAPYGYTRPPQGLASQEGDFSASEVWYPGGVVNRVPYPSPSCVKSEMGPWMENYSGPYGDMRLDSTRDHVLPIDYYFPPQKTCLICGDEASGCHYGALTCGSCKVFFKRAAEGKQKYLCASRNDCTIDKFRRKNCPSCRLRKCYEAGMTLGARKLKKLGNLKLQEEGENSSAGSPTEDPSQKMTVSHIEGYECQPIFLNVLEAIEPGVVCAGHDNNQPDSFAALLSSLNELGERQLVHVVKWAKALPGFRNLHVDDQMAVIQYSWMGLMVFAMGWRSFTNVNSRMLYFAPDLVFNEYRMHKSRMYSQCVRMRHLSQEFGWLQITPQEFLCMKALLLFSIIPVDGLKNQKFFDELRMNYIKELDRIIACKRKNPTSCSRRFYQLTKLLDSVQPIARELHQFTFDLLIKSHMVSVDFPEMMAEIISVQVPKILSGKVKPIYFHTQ
Method in brief: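 Competitive fluorescence polarization with the PolarScreen AR competitor kit, measuring displacement of a fluorescent tracer from the AR-LBD. Polarization was normalized to DMSO vehicle, which sets the maximum. Tracer without receptor sets the minimum, and DHT served as positive control. Average ± sd of experiments in triplicate.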

[2] = target: T2, Androgen receptor (Homo sapiens) (UniProt P10275); test: Antiandrogenic activity in human PC3 cells expressing wild-type androgen receptor assessed as inhibition of DHT-induced ARE-dependent transactivation at 1 uM after 24 hrs by luciferase reporter gene assay; format: cell-based; details: PC-3; method in brief: as §1
T2 sequence (whole entry): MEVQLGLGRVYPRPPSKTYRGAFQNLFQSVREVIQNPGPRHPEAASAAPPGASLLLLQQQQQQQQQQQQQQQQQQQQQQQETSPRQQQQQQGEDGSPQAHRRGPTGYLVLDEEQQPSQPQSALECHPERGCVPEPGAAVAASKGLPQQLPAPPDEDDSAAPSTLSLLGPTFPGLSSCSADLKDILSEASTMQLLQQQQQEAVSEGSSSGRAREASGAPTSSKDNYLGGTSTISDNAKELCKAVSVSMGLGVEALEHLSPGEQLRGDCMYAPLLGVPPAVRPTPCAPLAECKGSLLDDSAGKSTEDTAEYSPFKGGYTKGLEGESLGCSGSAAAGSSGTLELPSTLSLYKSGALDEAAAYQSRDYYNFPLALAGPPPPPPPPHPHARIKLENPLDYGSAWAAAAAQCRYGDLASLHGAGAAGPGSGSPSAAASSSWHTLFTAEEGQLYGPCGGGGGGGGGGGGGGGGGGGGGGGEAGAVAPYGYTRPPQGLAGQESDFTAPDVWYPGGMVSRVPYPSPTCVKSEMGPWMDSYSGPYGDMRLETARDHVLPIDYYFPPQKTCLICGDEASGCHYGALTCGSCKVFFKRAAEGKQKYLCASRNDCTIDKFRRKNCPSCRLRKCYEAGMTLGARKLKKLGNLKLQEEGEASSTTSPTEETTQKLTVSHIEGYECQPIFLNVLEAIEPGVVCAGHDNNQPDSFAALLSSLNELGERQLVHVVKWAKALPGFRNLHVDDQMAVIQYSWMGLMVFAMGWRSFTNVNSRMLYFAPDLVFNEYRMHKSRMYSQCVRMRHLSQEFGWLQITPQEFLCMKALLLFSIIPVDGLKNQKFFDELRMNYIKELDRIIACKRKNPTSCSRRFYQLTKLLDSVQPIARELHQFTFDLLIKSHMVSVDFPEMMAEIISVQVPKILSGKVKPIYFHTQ

Measured: Activity

COc1cc(/C=C(\C(=O)/C=C/C2=C(C)CCCC2(C)C)C(=O)/C=C/c2ccc(O)c(OC)c2)ccc1O
active: PC-3 | [1] Dose-dependent effect | [2]
